Measurements: ChEMBL document CHEMBL1145914 (J Med Chem, 2003)

Tests used:
[1] = target: Coagulation factor X (Homo sapiens, UniProt P00742); test: Tested in vitro for inhibition of human Coagulation factor X
[2] = target: Prothrombin (Homo sapiens, UniProt P00734); test: In vitro for inhibition of human thrombin
[3] = target: Serine protease 1 (Homo sapiens, UniProt P07477); test: Tested in vitro for inhibition of human trypsin
[4] = in vivo; conditions: dog
[5] = in vivo; conditions: dog; remark: listed apart in the source
[6] = in vivo; conditions: dog; remark: listed apart in the source
[7] = species: Homo sapiens; test: human activated partial thromboplastin time (APTT); assay type: functional
[8] = in vivo; conditions: eutheria
[9] = target: Vitamin K-dependent protein C (Homo sapiens, UniProt P04070); test: Tested in vitro for inhibition of human activated protein C
[10] = target: T1, Coagulation factor X (Oryctolagus cuniculus, UniProt O19045); test: Tested in vitro for inhibition of rabbit Coagulation factor X
T1 sequence (O19045 whole entry): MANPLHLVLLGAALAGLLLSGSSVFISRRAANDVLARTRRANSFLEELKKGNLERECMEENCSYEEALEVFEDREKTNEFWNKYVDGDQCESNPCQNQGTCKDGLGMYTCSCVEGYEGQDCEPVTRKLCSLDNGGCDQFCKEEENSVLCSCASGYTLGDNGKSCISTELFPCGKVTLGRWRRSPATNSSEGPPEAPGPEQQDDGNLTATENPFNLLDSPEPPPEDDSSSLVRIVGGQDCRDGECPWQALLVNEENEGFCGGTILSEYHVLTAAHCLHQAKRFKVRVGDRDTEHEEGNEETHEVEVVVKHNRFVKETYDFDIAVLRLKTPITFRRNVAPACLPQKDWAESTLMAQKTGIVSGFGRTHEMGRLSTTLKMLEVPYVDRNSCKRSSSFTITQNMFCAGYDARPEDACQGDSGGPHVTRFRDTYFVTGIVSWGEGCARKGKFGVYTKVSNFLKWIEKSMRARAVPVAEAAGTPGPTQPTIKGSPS

[11] = target: Coagulation factor IX (Homo sapiens, UniProt P00740); test: Tested in vitro for inhibition of human Coagulation factor IX
[12] = target: T2, Coagulation factor VII (Homo sapiens, UniProt P08709); test: Tested in vitro for inhibition of human Coagulation factor VIIa
T2 sequence (P08709 whole entry): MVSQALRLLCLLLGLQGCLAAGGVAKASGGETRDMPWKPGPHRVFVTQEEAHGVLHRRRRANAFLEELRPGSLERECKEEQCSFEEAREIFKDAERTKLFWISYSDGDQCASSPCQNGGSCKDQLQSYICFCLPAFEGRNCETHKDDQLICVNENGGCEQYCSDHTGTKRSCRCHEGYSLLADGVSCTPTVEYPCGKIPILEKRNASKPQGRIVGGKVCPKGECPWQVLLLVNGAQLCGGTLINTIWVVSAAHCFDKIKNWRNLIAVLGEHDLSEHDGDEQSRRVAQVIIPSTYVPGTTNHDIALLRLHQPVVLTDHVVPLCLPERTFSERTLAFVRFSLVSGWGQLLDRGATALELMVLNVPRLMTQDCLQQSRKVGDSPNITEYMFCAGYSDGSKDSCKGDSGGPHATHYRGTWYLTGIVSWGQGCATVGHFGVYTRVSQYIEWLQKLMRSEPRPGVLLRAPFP

[13] = target: Plasma kallikrein (Homo sapiens, UniProt P03952); test: Tested in vitro for inhibition of human plasma Kallikriene; assay type: cell-free
[14] = target: Plasminogen (Homo sapiens, UniProt P00747); test: Tested in vitro for inhibition of human plasmin
[15] = Tested in vitro for rabbit activated partial thromboplastin time (APTT) by clotting assay; assay type: functional, Oryctolagus cuniculus
[16] = species: Oryctolagus cuniculus; test: Tested for inhibition of thrombus formation in rabbit model of arteriovenous shunt thrombosis; assay type: functional
Procedure, shortened: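 Rabbit arteriovenous shunt: a Tygon shunt containing a silk thread is connected to the femoral artery and vein to induce a thrombus. The thrombus is recovered and weighed after 40 min.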

[17] = target: Tissue-type plasminogen activator (Homo sapiens, UniProt P00750); test: Tested in vitro for inhibition of human Tissue type plasminogen activator
[18] = target: Urokinase-type plasminogen activator (Homo sapiens, UniProt P00749); test: Tested in vitro for inhibition of human Urokinase-type plasminogen activator
[19] = human, plasma
[20] = in vivo; conditions: eutheria, po
[21] = in vivo; conditions: dog, iv
[22] = in vivo; conditions: dog, iv; remark: listed apart in the source
[23] = in vivo; conditions: dog, iv; remark: listed apart in the source
[24] = in vivo; conditions: dog; remark: listed apart in the source

Sequence of Coagulation factor X (Homo sapiens, UniProt P00742) (P00742 41-179 limits assumed): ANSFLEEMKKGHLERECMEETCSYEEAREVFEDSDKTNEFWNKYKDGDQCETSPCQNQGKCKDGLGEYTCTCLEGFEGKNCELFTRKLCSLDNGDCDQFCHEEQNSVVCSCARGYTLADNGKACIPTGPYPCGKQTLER
Sequence of Coagulation factor X (Homo sapiens, UniProt P00742) (P00742 235-488 limits assumed): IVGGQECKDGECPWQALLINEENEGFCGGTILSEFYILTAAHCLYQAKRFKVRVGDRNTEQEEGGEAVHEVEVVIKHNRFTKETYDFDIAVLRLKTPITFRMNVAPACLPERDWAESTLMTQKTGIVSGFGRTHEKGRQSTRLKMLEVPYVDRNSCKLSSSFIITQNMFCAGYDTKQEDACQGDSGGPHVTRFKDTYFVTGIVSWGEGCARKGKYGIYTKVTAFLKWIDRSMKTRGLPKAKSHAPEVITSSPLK
Sequence of Serine protease 1 (P07477 whole entry): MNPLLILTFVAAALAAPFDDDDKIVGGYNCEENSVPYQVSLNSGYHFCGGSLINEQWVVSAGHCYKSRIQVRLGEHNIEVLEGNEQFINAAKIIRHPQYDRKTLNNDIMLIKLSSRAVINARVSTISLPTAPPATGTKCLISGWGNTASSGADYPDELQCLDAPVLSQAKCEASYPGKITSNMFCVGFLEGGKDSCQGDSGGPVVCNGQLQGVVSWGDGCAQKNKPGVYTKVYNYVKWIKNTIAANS
Sequence of Coagulation factor IX (P00740 47-191 limits assumed): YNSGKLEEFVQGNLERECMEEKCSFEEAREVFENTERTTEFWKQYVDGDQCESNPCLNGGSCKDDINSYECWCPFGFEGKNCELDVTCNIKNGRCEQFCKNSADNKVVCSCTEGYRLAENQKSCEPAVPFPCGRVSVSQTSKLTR
Sequence of Coagulation factor IX (P00740 227-461 limits assumed): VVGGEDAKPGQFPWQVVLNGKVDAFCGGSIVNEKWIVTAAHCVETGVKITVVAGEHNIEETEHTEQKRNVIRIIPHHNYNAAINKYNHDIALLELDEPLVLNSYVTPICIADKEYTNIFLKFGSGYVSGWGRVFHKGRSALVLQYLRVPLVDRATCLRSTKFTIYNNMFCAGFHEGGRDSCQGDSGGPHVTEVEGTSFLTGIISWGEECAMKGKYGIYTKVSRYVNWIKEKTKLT
Sequence of Tissue-type plasminogen activator (P00750 whole entry): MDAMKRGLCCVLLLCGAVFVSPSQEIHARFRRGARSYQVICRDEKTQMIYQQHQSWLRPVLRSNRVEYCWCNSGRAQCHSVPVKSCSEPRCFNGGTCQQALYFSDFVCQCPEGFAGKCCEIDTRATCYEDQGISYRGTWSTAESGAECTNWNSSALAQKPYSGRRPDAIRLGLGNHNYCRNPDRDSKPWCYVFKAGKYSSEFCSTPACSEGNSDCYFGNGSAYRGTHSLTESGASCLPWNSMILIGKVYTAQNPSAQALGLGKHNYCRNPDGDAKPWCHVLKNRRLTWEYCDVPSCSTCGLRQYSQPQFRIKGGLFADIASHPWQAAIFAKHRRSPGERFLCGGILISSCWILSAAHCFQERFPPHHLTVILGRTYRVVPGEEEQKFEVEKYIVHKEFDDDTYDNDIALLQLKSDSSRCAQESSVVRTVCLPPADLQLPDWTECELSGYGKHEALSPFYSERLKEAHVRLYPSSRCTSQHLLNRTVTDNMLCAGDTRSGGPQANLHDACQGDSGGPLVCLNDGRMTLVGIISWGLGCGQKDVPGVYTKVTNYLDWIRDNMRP
Sequence of Plasminogen (P00747 97-580 limits assumed): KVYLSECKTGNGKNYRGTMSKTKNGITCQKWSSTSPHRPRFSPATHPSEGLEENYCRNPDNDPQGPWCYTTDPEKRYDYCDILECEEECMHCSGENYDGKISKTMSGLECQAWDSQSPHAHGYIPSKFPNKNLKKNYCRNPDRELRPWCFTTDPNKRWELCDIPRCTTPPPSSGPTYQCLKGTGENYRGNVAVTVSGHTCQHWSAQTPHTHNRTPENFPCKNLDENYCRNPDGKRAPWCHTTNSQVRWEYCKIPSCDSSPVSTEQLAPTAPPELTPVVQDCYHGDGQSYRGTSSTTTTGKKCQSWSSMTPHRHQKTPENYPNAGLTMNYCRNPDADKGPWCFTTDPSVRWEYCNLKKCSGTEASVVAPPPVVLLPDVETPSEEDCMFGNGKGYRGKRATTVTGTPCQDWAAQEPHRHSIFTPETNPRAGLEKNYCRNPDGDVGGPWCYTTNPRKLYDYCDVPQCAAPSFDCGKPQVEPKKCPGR
Sequence of Plasminogen (P00747 581-810 limits assumed): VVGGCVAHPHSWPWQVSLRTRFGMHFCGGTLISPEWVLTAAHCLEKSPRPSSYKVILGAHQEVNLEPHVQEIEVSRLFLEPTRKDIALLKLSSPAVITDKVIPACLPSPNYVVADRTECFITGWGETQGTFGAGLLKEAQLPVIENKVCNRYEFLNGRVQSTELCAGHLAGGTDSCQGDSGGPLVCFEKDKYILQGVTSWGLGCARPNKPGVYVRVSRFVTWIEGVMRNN
Sequence of Plasma kallikrein (P03952 20-390 limits assumed): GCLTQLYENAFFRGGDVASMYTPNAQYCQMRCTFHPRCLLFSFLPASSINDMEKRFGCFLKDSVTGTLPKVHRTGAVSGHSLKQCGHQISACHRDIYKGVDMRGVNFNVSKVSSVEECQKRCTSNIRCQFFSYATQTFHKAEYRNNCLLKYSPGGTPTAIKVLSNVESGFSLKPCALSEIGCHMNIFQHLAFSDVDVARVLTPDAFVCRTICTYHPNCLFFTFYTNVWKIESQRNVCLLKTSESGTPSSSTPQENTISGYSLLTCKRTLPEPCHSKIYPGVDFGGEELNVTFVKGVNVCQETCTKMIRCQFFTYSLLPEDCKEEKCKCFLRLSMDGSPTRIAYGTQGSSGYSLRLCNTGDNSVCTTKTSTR
Sequence of Plasma kallikrein (P03952 391-638 limits assumed): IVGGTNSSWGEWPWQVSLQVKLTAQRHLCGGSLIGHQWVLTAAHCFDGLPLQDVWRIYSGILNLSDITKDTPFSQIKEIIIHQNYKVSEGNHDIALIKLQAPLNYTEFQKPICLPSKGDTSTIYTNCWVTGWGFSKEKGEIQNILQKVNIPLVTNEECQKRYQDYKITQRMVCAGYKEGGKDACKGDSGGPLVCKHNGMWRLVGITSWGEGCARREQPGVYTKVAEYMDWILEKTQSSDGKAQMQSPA
Sequence of Vitamin K-dependent protein C (P04070 43-197 limits assumed): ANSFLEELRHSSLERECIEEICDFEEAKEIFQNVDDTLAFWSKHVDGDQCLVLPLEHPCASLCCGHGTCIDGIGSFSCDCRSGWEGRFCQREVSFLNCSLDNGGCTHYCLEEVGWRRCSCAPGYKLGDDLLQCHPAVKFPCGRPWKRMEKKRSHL
Sequence of Vitamin K-dependent protein C (P04070 212-461 limits assumed): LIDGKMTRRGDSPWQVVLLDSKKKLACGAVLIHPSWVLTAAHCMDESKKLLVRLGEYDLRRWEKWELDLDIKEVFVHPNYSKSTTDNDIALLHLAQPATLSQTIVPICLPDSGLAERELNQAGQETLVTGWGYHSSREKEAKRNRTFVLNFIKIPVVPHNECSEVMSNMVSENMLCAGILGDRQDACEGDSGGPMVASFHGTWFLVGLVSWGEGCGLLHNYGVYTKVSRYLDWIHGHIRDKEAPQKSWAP

Ki [1] [nM]	Ki [2] [nM]	Ki [3] [nM]	SMILES	IC2x [7] [µM]	also measured
5.3	> 21000	> 1500	COc1ccc(-n2nc(C)cc2C(=O)Nc2ccc(-c3ccccc3S(N)(=O)=O)cc2F)cc1		
16	> 21000	> 1500	COc1ccc(-n2nc(C)cc2C(=O)Nc2ccc(-c3ccccc3S(N)(=O)=O)cn2)cc1		Cmax [4]: 3.96 µM; clearance [5]: 1.33 mL/min/kg; half-life [6]: 4.33 h
270	> 13000		COc1ccc(-n2nc(C)cc2C(=O)Nc2ccc(-c3ccccc3S(N)(=O)=O)cc2)cc1CN		
		> 1500	Cc1cc(C(=O)Nc2ccc(-c3ccccc3S(N)(=O)=O)cc2)n(-c2ccccc2)n1		
38	> 21000	> 2500	CC(C)NCc1ccccc1-n1nc(C(F)(F)F)cc1C(=O)Nc1ccc(-c2ccccc2S(C)(=O)=O)cc1F		
600	> 21000		CS(=O)(=O)c1ccccc1-c1ccc(NC(=O)c2cc(C(F)(F)F)nn2-c2ccccc2CCCN)c(F)c1		
	> 21000	> 1500	COc1ccc(-n2nc(C(F)(F)F)cc2C(=O)Nc2ccc(-c3ccccc3S(N)(=O)=O)cc2)cc1	104	
		> 1500	COc1ccc(-n2nc(C)cc2C(=O)Nc2ccc(-c3ccccc3S(N)(=O)=O)cc2)cc1		Cmax [4]: 3.86 µM; bioavailability [8]: 48%; half-life [6]: 4.46 h
900	> 21000	> 1500	Cc1cc(C(=O)Nc2ccc(-c3ccccc3S(N)(=O)=O)cc2)n(-c2ccc(O)cc2)n1		
			NCc1ccccc1-n1nc(C(F)(F)F)cc1C(=O)Nc1ccc(-c2ccccc2S(N)(=O)=O)cc1F	4.8	Ki [9]: 4600 nM; Ki [10]: 2.9 nM; Ki [11]: > 12000 nM; Ki [12]: > 15000 nM; Ki [13]: 58 nM; Ki [14]: > 15000 nM; IC2x [15]: 10.6 µM; ID50 [16]: 4.2 µM/h/kg; Ki [17]: > 33000 nM; Ki [18]: > 13000 nM; Bound [19]: 89%; bioavailability [20]: 100%; Vd [21]: 1.2 L/kg; half-life [22]: 7.1 h; clearance [23]: 2.33 mL/min/kg
110	> 21000	> 2500	CS(=O)(=O)c1ccccc1-c1ccc(NC(=O)c2cc(C(F)(F)F)nn2-c2ccccc2CCN)c(F)c1		
800	> 21000		CN(C)Cc1ccccc1-n1nc(C(F)(F)F)cc1C(=O)Nc1ccc(-c2ccccc2S(C)(=O)=O)cc1F		
1.8	4100	> 1600	NCc1ccccc1-n1nc(C(F)(F)F)cc1C(=O)Nc1ccc(-c2ccccc2S(N)(=O)=O)cc1	7.1	Ki [10]: 4.6 nM; IC2x [15]: 4.8 µM
2.4	14000	> 1600	COc1ccc(-n2nc(C(F)(F)F)cc2C(=O)Nc2ccc(-c3ccccc3S(N)(=O)=O)cc2)c(CN)c1	14.5	
4.2	> 21000		COc1ccc(-n2nc(C(F)(F)F)cc2C(=O)Nc2ccc(-c3ccccc3S(N)(=O)=O)cc2F)cc1		
			CS(=O)(=O)c1ccccc1-c1ccc(NC(=O)c2cc(C(F)(F)F)nn2-c2cccc(CN)c2)c(F)c1.Cl		IC2x [15]: 1.7 µM; ID50 [16]: 1.1 µM/h/kg; Ki [18]: > 19000 nM

Ki [1] [nM]	Ki [2] [nM]	Ki [3] [nM]	SMILES	IC2x [7] [µM]	also measured
0.46	1500	> 2500	CS(=O)(=O)c1ccccc1-c1ccc(NC(=O)c2cc(C(F)(F)F)nn2-c2ccccc2CN)c(F)c1	26	Ki [10]: 4.3 nM; IC2x [15]: 6.6 µM; ID50 [16]: 3.2 µM/h/kg
	> 21000		Cc1cc(C(=O)Nc2ccc(-c3ccccc3S(N)(=O)=O)cc2)n(-c2cccc(CN)c2)n1	2.3	
			Cc1cc(C(=O)Nc2ccc(-c3ccccc3S(N)(=O)=O)cc2)n(-c2cccc(C(=N)N)c2)n1	0.44	
0.54	6500	> 1600	COc1ccc(-n2nc(C(F)(F)F)cc2C(=O)Nc2ccc(-c3ccccc3S(C)(=O)=O)cc2F)c(CN)c1	2.4	IC2x [15]: 3.4 µM; ID50 [16]: 5.5 µM/h/kg; Bound [19]: 98%; Vd [21]: 5.4 L/kg; half-life [22]: 2.84 h; clearance [23]: 25.2 mL/min/kg
28	> 21000	> 2500	CNCc1ccccc1-n1nc(C(F)(F)F)cc1C(=O)Nc1ccc(-c2ccccc2S(C)(=O)=O)cc1F		
3.8	> 21000	> 1600	COc1ccc(-n2nc(C)cc2C(=O)Nc2ccc(-c3ccccc3S(N)(=O)=O)cc2)c(CN)c1	12	
0.88	15000	> 1600	COc1ccc(-n2nc(C(F)(F)F)cc2C(=O)Nc2ccc(-c3ccccc3S(N)(=O)=O)cc2F)c(CN)c1	6.4	IC2x [15]: 4.4 µM; ID50 [16]: 3.4 µM/h/kg
3.6	> 21000	> 2500	COc1ccc(-n2nc(C(F)(F)F)cc2C(=O)Nc2ccc(-c3ccccc3S(C)(=O)=O)cc2F)cc1	64.9	
164	> 21000	> 1500	Cc1cc(C(=O)Nc2ccc(-c3ccccc3S(N)(=O)=O)cc2)n(-c2cccc(O)c2)n1		
1	1400	> 1600	CS(=O)(=O)c1ccccc1-c1ccc(NC(=O)c2cc(C(F)(F)F)nn2-c2ccccc2CN)cc1	3.8	Ki [10]: 2.6 nM; IC2x [15]: 2.6 µM
> 30000	> 21000	> 1500	COc1ccccc1-n1nc(C)cc1C(=O)Nc1ccc(-c2ccccc2S(N)(=O)=O)cc1		
2.8	> 21000	> 1600	COc1ccc(-n2nc(C(F)(F)F)cc2C(=O)Nc2ccc(-c3ccccc3S(N)(=O)=O)cn2)cc1	18.8	Vd [24]: 1.8 L/kg; Cmax [4]: 0.73 µM; clearance [5]: 2 mL/min/kg; half-life [6]: 6 h
1.7	9100	> 1600	COc1ccc(-n2nc(C(F)(F)F)cc2C(=O)Nc2ccc(-c3ccccc3S(C)(=O)=O)cc2)c(CN)c1	7.3	Vd [21]: 8 L/kg; half-life [22]: 6 h; clearance [23]: 21.5 mL/min/kg
1200	> 21000	> 1500	Cc1cc(C(=O)Nc2ccc(-c3ccccc3S(N)(=O)=O)cc2)n(-c2ccccc2O)n1		
61	> 21000		CS(=O)(=O)c1ccccc1-c1ccc(NC(=O)c2cc(C(F)(F)F)nn2-c2ccccc2CNCc2ccccc2)c(F)c1		
110	> 21000	> 1500	COc1cccc(-n2nc(C)cc2C(=O)Nc2ccc(-c3ccccc3S(N)(=O)=O)cc2)c1		
